Measurements: ChEMBL document CHEMBL3792296, “Synthesis and antiproliferative activity of 9-benzylamino-6-chloro-2-methoxy-acridine derivatives as potent DNA-binding ligands and topoisomerase II inhibitors” (Eur J Med Chem, 2016)
Calls of active or inactive are those of the source. The calls are words filed in the database; no cut-off is given here.

Tests used:
A549 [1] = experiment: Induction of apoptosis in human A549 cells assessed as increase in expression of cleaved caspase 7 at 1 to 2.5 uM after 48 hrs by Western blot analysis; type: functional, cell-based
Procedure, shortened: (§1)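 A549 cells grown to 80% confluency, treated with graded concentrations for 48 h, then lysed in Tris-HCl/NaCl/Triton X-100 buffer with protease inhibitors. 40 µg protein resolved on 12 or 15% SDS-PAGE and blotted to PVDF. Primary antibodies used at 1:1000 for 6-8 h, HRP anti-rabbit at 1:2000 for 2 h, ECL detection, β-actin as loading control.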

[2] = molecular target: T1, DNA topoisomerase 1 (Homo sapiens) (UniProt P11387); experiment: Inhibition of human topoisomerase 1 assessed as reduction in enzyme-mediated relaxation of supercoiled pBR322 DNA at 50 to 100 uM after 10 to 15 mins by agarose gel electrophoresis
T1 sequence (whole entry): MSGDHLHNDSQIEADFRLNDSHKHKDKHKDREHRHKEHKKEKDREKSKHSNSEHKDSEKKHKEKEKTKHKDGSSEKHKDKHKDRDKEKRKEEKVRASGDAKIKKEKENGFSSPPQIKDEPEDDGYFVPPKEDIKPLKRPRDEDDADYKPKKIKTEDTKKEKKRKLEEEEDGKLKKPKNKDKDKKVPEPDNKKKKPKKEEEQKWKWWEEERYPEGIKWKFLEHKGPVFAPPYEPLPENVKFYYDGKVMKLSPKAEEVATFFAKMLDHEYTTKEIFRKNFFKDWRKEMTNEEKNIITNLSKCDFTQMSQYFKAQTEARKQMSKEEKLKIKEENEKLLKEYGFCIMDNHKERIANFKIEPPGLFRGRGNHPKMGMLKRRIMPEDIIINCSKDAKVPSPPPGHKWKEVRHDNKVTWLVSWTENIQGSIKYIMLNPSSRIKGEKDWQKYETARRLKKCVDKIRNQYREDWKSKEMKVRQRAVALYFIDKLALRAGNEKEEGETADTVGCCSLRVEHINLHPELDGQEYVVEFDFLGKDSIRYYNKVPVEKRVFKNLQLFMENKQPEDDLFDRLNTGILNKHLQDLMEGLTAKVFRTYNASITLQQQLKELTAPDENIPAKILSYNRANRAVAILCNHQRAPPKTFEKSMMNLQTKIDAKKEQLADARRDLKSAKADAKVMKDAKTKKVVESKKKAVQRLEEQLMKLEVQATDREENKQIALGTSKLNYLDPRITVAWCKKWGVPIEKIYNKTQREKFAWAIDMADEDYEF
Procedure, shortened: (§2)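 Relaxation of 500 ng supercoiled pBR322 by 1 unit human Topo I or Topo IIα, with or without compound, in 20 µL reaction buffer at 37 °C for 10-15 min. Reactions stopped with loading buffer, run on 0.8% agarose in TAE at 80 V for 30 min. Gels stained with ethidium bromide 2.5 µg/mL and viewed under UV.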

A549 [3] = experiment: Induction of apoptosis in human A549 cells assessed as increase in expression of cleaved caspase 9 at 1 to 2.5 uM after 48 hrs by Western blot analysis; type: functional, cell-based; procedure, shortened: as §1
A549 [4] = experiment: Induction of apoptosis in human A549 cells assessed as late apoptotic cells at 10 uM after 48 hrs by Annexin V-FITC/propidium iodide staining based FACS analysis (reference value: 0.62%); type: functional
Procedure, shortened: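 A549 cells seeded at 2 × 10⁵ per well, incubated overnight, then treated at 0, 5 or 10 µM. The legend gives 36 or 48 h; the methods section states 24 h. Annexin V-FITC/PI kit staining followed by flow cytometry. Early and late apoptotic cells expressed as cumulative percentage relative to control.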

A549 [5] = experiment: Cell cycle arrest in human A549 cells assessed as accumulation at S phase at 5 uM after 36 hrs by propidium iodide staining based flow cytometry (reference value: 30.73%); type: functional
A549 [6] = experiment: Antiproliferative activity against human A549 cells after 48 hrs by MTT assay; type: functional, cell-based; details: A549, 48 h
Procedure, shortened: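 MTT assay: cells seeded at 4-8 × 10³ per well, incubated overnight at 37 °C in 5% CO₂, then given fresh medium with graded compound concentrations or equal DMSO for 48 h. MTT (5 mg/mL solution) added for a further 4 h, formazan dissolved in DMSO, absorbance read at 490 nm. Six cancer cell lines tested.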

A549 [7] = experiment: Cell cycle arrest in human A549 cells assessed as accumulation at G0/G1 phase at 1 uM after 36 hrs by propidium iodide staining based flow cytometry (reference value: 61.65%); type: functional
A549 [8] = experiment: Cell cycle arrest in human A549 cells assessed as accumulation at G2/M phase at 0.5 uM after 36 hrs by propidium iodide staining based flow cytometry (reference value: 7.62%); type: functional
A549 [9] = experiment: Cell cycle arrest in human A549 cells assessed as accumulation at G2/M phase at 1 uM after 36 hrs by propidium iodide staining based flow cytometry (reference value: 7.62%); type: functional
[10] = molecular target: DNA topoisomerase 2-alpha (Homo sapiens) (UniProt P11388); experiment: Inhibition of human recombinant topoisomerase 2-alpha expressed in Escherichia coli assessed as reduction in enzyme-mediated relaxation of supercoiled pBR322 DNA at 100 uM after 10 to 15 mins by agarose gel electrophoresis; procedure, shortened: as §2
DNA topoisomerase 2-alpha (Homo sapiens), sequence (P11388 whole entry): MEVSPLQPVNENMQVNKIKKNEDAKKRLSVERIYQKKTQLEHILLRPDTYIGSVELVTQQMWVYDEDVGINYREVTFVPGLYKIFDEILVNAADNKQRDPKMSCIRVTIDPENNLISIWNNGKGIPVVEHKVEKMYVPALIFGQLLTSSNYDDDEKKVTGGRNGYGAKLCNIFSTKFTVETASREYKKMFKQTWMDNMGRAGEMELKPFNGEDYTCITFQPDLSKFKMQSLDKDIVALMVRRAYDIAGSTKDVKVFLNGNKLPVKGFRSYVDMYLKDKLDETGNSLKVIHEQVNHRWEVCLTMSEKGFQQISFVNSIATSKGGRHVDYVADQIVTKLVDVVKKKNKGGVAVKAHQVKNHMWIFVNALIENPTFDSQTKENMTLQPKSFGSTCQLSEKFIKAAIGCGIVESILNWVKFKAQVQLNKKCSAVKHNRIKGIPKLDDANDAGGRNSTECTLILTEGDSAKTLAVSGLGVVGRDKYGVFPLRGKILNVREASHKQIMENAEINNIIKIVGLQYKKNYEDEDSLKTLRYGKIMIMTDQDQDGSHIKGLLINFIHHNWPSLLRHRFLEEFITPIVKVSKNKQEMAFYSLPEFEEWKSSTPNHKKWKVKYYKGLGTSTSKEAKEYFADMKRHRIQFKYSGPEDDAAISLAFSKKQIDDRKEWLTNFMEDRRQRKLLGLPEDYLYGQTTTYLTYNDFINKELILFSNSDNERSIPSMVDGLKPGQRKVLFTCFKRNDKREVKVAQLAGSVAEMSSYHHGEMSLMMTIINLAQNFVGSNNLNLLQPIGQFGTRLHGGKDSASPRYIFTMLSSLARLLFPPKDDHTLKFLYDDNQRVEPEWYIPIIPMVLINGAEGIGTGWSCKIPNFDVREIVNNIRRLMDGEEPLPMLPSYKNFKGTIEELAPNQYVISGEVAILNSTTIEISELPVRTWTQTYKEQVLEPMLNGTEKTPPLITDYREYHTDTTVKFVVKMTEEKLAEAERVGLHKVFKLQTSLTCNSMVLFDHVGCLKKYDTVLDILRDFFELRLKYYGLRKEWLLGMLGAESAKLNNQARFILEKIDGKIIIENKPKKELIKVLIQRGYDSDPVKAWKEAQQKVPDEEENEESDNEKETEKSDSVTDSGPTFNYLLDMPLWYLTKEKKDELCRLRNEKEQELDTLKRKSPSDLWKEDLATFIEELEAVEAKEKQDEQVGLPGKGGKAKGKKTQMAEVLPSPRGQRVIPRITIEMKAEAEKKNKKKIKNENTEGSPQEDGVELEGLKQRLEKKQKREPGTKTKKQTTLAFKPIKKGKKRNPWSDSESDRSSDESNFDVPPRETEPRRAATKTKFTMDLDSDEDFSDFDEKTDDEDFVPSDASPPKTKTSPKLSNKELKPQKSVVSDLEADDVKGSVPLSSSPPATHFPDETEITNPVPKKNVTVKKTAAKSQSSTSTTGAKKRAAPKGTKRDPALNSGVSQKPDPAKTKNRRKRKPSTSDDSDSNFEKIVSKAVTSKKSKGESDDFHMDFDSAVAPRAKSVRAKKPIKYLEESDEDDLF

COc1ccc(CNc2c3ccc(Cl)cc3nc3ccc(OC)cc23)cc1
Activity (A549 [1]): Active | inhibition [2]: Active | Activity (A549 [3]): Active | Activity (A549 [4]): 82.46% | Activity (A549 [5]): 21.45% | IC50 (A549 [6]): 0.61 µM | Activity (A549 [7]): 60.83% | Activity (A549 [8]): 8.12% | Activity (A549 [9]): 9.62% | inhibition [10]: Active
